Measurements as given in ChEMBL document CHEMBL4715918, “Syntheses and evaluation of acridone-naphthalimide derivatives for regulating oncogene PDGFR-β expression” (Bioorg Med Chem, 2021).

Tests used:
[1] = Binding affinity to FAM-labeled 5'-biotin-d[TATAGCTATA-HEG-TATAGCTATA]- 3' duplex DNA (unknown origin) by microscale thermophoresis assay
In short: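 Microscale thermophoresis with DNA held constant at 1 µM. Compound serially diluted 3:4 from 10 µM over 12 points. Samples run in standard glass capillaries with LED and laser power both at 20%. KD derived by fitting.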

[2] = molecular target: Quadruplex DNA; assay: Binding affinity to 5'-biotin-d [GCTGGGAGAAGGGGGGGCGGCGGGGCAGGGAGGGTGGACGC]-3' G4-quadruplex DNA (unknown origin) by surface plasmon resonance assay; assay type: nucleic-acid assay
In short: (§1)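 SPR: biotinylated oligomers were captured on a neutravidin chip at ~1000 RU, with a blank reference cell. Running buffer was 20 mM MES pH 5.5, 100 mM KCl, 0.05% Tween-20 for the i-motif, or 50 mM Tris-HCl pH 7.4, 100 mM KCl for the G-quadruplex. Ligand was injected at 0–10 μM (six concentrations), with 200 s association and 300 s dissociation at 25 °C.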

[3] = tested on: MCF7; assay: Antiinvasive activity in human MCF7 cells assessed as reduction in cell migration by microscopic method; assay type: functional, cell-based; details: dose […], time 24-48 hrs
In short: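 Scratch assay: MCF-7 seeded 300,000 cells/well, grown 24 h at 37 °C/5% CO2, then a cross-shaped scrape was made through the monolayer with a pipet tip. Cells were exposed to 5, 2.5, 1.25, 0.625, 0.3125 μM compound or DMSO control. Wounded areas were photographed by microscopy at 0, 24 and 48 h.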

[4] = tested on: MCF7; assay: Induction of cell cycle arrest in human MCF7 cells assessed as accumulation at G2/M phase after 48 hrs by propidium iodide staining based flow cytometric analysis; assay type: functional; details: dose 0.625-10 µM
In short: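 MCF-7 cells, 2 × 10^5/well, were pre-grown 12 h, then treated with 10, 5, 2.5, 1.25, 0.625 μM compound or DMSO. Cells were fixed in 75% ethanol at −20 °C overnight. Staining was 50 μg/mL PI with RNase A, 30 min at room temperature in the dark. Flow cytometry collected 10,000 events; phase distribution was determined.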

[5] = tested on: MCF7; assay: Induction apoptosis in human MCF7 cells assessed as necrotic cells at 1.25 uM incubated for 24 hrs by Annexin-FTTC/PI staining based flow cytometric analysis (reference value: 0.11%); assay type: functional
[6] = tested on: MCF7; assay: Inhibition of colony formation in human MCF7 cells after 7 days by crystal staining based assay; assay type: functional, cell-based; details: dose 0.3125-2.5 µM, time 7.0 day
In short: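 MCF-7 cells were seeded at 1,000/well and grown 24 h, then exposed 7 days to 2.5, 1.25, 0.625, 0.3125 μM compound or DMSO. Colonies were fixed in methanol, stained with crystal violet and imaged.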

[7] = tested on: MCF7; assay: Binding affinity to wild type PDGFRbeta promoter (unknown origin) in human MCF7 cells after 48 hrs by dual luciferase reporter assay; assay type: cell-based
In short: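 MCF-7 cells were transfected with 200 ng psiCHECK2 plasmid carrying the wild-type PDGFR-β promoter. After 4 h, compound was added at various concentrations and cells were incubated 48 h at 37 °C. Cells were washed with cold PBS and dual-luciferase signals read for 10 s. Renilla activity was normalised to firefly.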

[8] = Toxicity in nude BALB/c mouse xenografted with human MCF7 cells assessed as lung weight at 2.5 to 10 mg/kg, ip administered for 34 days; assay type: organism-based; details: in vivo, 816 h, dose 2.5-10 mg/kg, time 34 day
[9] = Toxicity in nude BALB/c mouse xenografted with human MCF7 cells assessed as spleen weight at 2.5 to 10 mg/kg, ip administered for 34 days; assay type: organism-based; details: in vivo, 816 h, dose 2.5-10 mg/kg, time 34 day
In short: (§2)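 Nude BALB/c females bearing subcutaneous MCF-7 xenografts were dosed ip once daily for 34 days at 2.5, 5.0 or 10 mg/kg, with saline vehicle (100 µL) as control. Body weight was recorded every 2 days. After euthanasia by cervical dislocation, heart, liver, spleen and kidney were removed and weighed.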

[10] = Binding affinity to 5'-biotin-d [GCGTCCACCCTCCCTGCCCCGCCGCCCCCCCITCTCCCAGC]-3' i-motif DNA (unknown origin) assessed as decrease in positive peak by CD spectroscopy; details: dose 2-10 equiv
In short: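 CD spectra: oligomers at 2 μM final, in BPES pH 5.5 (i-motif) or Tris-HCl pH 7.4 (G-quadruplex). Samples were annealed (95 °C 5 min, slow cool, 4 °C overnight), then titrated with increasing compound. Spectra were recorded at 25 °C over 230–330 nm in a 1 mm cuvette, buffer-subtracted, averaged and smoothed.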

[11] = tested on: MCF7; assay: Antitumour activity against human MCF7 cells xenografted in nude BALB/c mouse assessed as tumour growth inhibition at 2.5 mg/kg, ip administered for 34 days relative to control; assay type: functional; details: 816 h, time 34 day, read-out: TGI
[12] = tested on: MCF7; assay: Cytotoxicity against human MCF7 cells assessed as reduction in cell viability after 48 hrs by xcCELLigence RTCA analysis; assay type: functional, cell-based; details: MCF7, 48 h
In short: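 xCELLigence RTCA: MCF-7 cells were cultured on E-plates about 16 h, then treated with 0.625, 1.25, 2.5 μM compound or DMSO. Impedance was monitored for 90 h.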

[13] = tested on: MCF7; assay: Antitumour activity against human MCF7 cells xenografted in nude BALB/c mouse assessed as tumour growth inhibition at 10 mg/kg, ip administered for 34 days relative to control; assay type: functional; details: 816 h, time 34 day, read-out: TGI
[14] = tested on: MCF7; assay: Induction apoptosis in human MCF7 cells assessed as late apoptotic cells at 5 uM incubated for 24 hrs by Annexin-FTTC/PI staining based flow cytometric analysis (reference value: 0%); assay type: functional
[15] = Toxicity in nude BALB/c mouse xenografted with human MCF7 cells assessed as liver weight at 2.5 to 10 mg/kg, ip administered for 34 days; assay type: organism-based; details: in vivo, 816 h, dose 2.5-10 mg/kg, time 34 day; in short: as §2
[16] = tested on: MCF7; assay: Induction apoptosis in human MCF7 cells assessed as viable cells at 5 uM incubated for 24 hrs by Annexin-FTTC/PI staining based flow cytometric analysis (reference value: 99.7%); assay type: functional; details: read-out: Activity
[17] = tested on: MCF7; assay: Induction apoptosis in human MCF7 cells assessed as late apoptotic cells at 2.5 uM incubated for 24 hrs by Annexin-FTTC/PI staining based flow cytometric analysis (reference value: 0%); assay type: functional
[18] = Binding affinity to 5'-biotin-d [GCGTCCACCCTCCCTGCCCCGCCGCCCCCCCITCTCCCAGC]-3' i-motif DNA (unknown origin) by surface plasmon resonance assay; in short: as §1
[19] = tested on: Quadruplex DNA; assay: Binding affinity to 5'-biotin-d [GCTGGGAGAAGGGGGGGCGGCGGGGCAGGGAGGGTGGACGC]-3' G4-quadruplex DNA (unknown origin) assessed as change in melting temperature at 10 uM by CD spectroscopy; assay type: nucleic-acid assay
In short: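 Oligomer 2 µM in Tris-HCl pH 7.4, annealed (95 °C for 5 min, slow cooling, 4 °C overnight). Ligand 10 µM. CD ellipticity followed at 263 nm over 25–95 °C; ΔTm taken against DNA alone.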

[20] = tested on: MCF7; assay: Induction apoptosis in human MCF7 cells assessed as necrotic cells at 2.5 uM incubated for 24 hrs by Annexin-FTTC/PI staining based flow cytometric analysis (reference value: 0.11%); assay type: functional
[21] = tested on: MCF7; assay: Antitumour activity against human MCF7 cells xenografted in ip dosed nude BALB/c mouse assessed as tumour growth inhibition administered for 34 days; assay type: functional, organism-based; details: dose 2.5-10 mg/kg, time 34.0 day

Kd [1]: 529 µM | Kd [2]: 3.23 µM | Activity [10]: Dose-dependent effect | Kd [18]: 3.12 µM | ΔTm [19]: > 20 °C
SMILES: Cc1ccc2c(c1)c(=O)c1cc(C(=O)NCCCN(C)CCCN3C(=O)c4cccc5c(N6CCN(C)CC6)ccc(c45)C3=O)ccc1n2-c1ccc(C(=O)NCCCN(C)CCCN2C(=O)c3cccc4c(N5CCN(C)CC5)ccc(c34)C2=O)cc1
Activity [3]: Dose-dependent effect | Activity [4]: Dose-dependent effect | Activity [5]: 0.43% | inhibition [6]: Dose-dependent effect | Activity [7]: Dose-dependent effect | Activity [8]: Non-Toxic | Activity [9]: Non-Toxic | inhibition in vivo at 2.5 mg/kg [11]: 34.9% | IC50 [12]: 2.74 µM | inhibition in vivo at 10 mg/kg [13]: 56.5% | Activity [14]: 51.1% | Activity [15]: Non-Toxic | viability at 5 µM [16]: 13% | Activity [17]: 1.96% | Activity [20]: 0.49% | Activity [21]: Dose-dependent effect
